Compound activity (PubChem)
The full list was thinned out, with hits kept by preference.
KDM4C inh: inhibitors of human demethylase GASC-1 KDM4C; Q9H3R0; GST-KDM4C 2-372, H3K9me3 peptide, LANCE TR-FRET; inhibition, % at 12.5 µM; 96,000 tested, 0.15% active;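 active = mean replicate inhibition above about 25%, with at least 55% of replicates also reaching it, limit read from the data, passing the limit was not always enough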
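material = GST-tagged GASC-1 (JMJD2C) catalytic fragment, aa 2-372 | amount = enzyme final amount 10 nM | medium = HEPES buffer, pH 7.5, plus ascorbate | also added = H3K9me3 peptide substrate, Fe(II), 2-oxoglutarate | dosing = single dose | times = 30 min demethylation and 1 h detection at room temperature | detection = LANCE TR-FRET | read-out basis = Fall in 671/618 emission ratio as inhibition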
T cruzi growth-1: inhibitors of T. cruzi proliferation; inhibition, % at 8.34 µM; T. cruzi beta-gal in NIH3T3, GalScreen luminescence, 90 h; AID 624255; 77,000 tested, 5.9% active;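 active = mean inhibition above about 93%, with at least 55% of replicates each passing it, limit read from the data, passing the limit was not always enough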
IDH1 mut inh: IDH1 R132H (human) inhibition; IDH1 R132H reductase, diaphorase/resazurin fluorescence, 60 min; AID 624101; O75874; 70,000 tested, 0.18% active; inhibition, % at 10 µM; in the data active = inhibition above about 34%
Target sequence (O75874 whole entry R132H): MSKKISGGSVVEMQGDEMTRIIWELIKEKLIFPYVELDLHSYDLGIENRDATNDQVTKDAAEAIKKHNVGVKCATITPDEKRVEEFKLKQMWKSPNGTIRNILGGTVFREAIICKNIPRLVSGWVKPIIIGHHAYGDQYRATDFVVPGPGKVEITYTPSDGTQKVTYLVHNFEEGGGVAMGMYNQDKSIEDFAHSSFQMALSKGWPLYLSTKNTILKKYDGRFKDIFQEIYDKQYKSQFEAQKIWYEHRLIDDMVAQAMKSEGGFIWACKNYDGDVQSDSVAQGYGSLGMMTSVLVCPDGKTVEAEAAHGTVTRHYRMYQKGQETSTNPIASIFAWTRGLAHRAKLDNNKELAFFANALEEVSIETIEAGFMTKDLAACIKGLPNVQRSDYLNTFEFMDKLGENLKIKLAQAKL
T cruzi growth-2: inhibitors of T. cruzi proliferation | 5,600 tested, 72% active | AID 651739 | shares compounds with T cruzi growth-1 | inhibition, % at 8.35 µM | T. cruzi beta-gal in NIH3T3, GalScreen luminescence, 90 h;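 active = mean replicate inhibition above about 95% and at least 55% of replicates individually reaching it, limit read from the data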
T cruzi growth-3: blocks T. cruzi growth in NIH3T3 host cells; shares compounds with T cruzi growth-1; T. cruzi beta-gal in NIH3T3, GalScreen luminescence, 90 h; 5,600 tested, 21% active; inhibition, % at 2.09 µM;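 active = mean inhibition above about 95%, with at least 55% of replicates also reaching it, limit read from the data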
NIH3T3 tox: cytotoxicity in mouse NIH/3T3 fibroblasts; AID 651742; cytotoxicity (signal decrease), % at 8.35 µM; 5,600 tested, 14% active; shares compounds with T cruzi growth-1; NIH/3T3 viability, CellTiter-Glo ATP luminescence, 90 h;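 active = mean signal decrease across replicates above about 35% based on untreated-well scatter, with enough replicates individually passing, limit read from the data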
NIH3T3 tox 2: cytotoxicity in mouse NIH/3T3 fibroblasts | NIH/3T3 viability, CellTiter-Glo ATP luminescence, 90 h | inhibition, % at 24.9 µM | shares compounds with T cruzi growth-1 | AID 651744 | 5,600 tested, 56% active;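 active = mean loss of cell viability signal at or above a set limit, and enough replicates individually reaching it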
Each line names hits and unclear results; the compound was inactive in the other large screens (follow-up assays come after a bar, where shown).

C[C@H]1CN([C@@H](C)CO)S(=O)(=O)c2ccc(C3=CCCC3)cc2O[C@@H]1CN(C)C(=O)c1ccc(F)cc1	none (no result: T cruzi growth-1)
CCCN(C)C[C@@H]1Oc2cc(/C=C/c3ccccc3)ccc2S(=O)(=O)N([C@@H](C)CO)C[C@H]1C	none (no result: T cruzi growth-1)
C[C@@H]1CCCCO[C@H](CN(C)C)[C@H](C)CN([C@H](C)CO)C(=O)c2cc(NC(=O)c3ccncc3)ccc2O1	none
N#Cc1cccc(-c2ccc(C3[C@@H]4CN(C(=O)c5ccc6c(c5)OCO6)C[C@H]3N4)cc2)c1 (some centres undefined)	none (no result: T cruzi growth-1, IDH1 mut inh)
C/C=C/c1ccc([C@@H]2[C@@H](CN(CC)C(=O)CC)N(C(C)=O)[C@H]2CO)cc1	none (no result: IDH1 mut inh)
Cc1noc(C)c1NC(=O)Nc1ccc2c(c1)C(=O)N([C@@H](C)CO)C[C@@H](C)[C@@H](CN(C)S(=O)(=O)c1cccs1)OCCCC[C@@H](C)O2	none
COCC(=O)N[C@H]1C=C[C@H](CC(=O)NCc2ccccc2OC)O[C@H]1CO	none
C[C@@H]1CN([C@H](C)CO)C(=O)c2cccc(NC(=O)C3CCCCC3)c2O[C@H]1CN(C)C(=O)Nc1ccc(F)cc1	none
C[C@H](CO)N1C[C@H](C)[C@H](CN(C)S(=O)(=O)c2ccc(Cl)cc2)Oc2ccc(NS(=O)(=O)c3cn(C)cn3)cc2C1=O	none
CCCN(C)C[C@@H]1Oc2cc(C#Cc3ccc(F)cc3)ccc2S(=O)(=O)N([C@H](C)CO)C[C@@H]1C	none
C[C@H](CO)N1C[C@H](C)[C@@H](CN(C)C(=O)C2CC2)Oc2cc(C#CCN(C)C)ccc2S1(=O)=O	T cruzi growth-1 100 (no result: IDH1 mut inh) | T cruzi growth-2 107 | T cruzi growth-3 inactive | NIH3T3 tox inactive | NIH3T3 tox 2 inactive
CC(C)NC(=O)N1CCCCN2[C@H](CO)[C@@H](c3ccc(C#Cc4ccccc4F)cc3)[C@@H]2C1	T cruzi growth-1 102 (no result: IDH1 mut inh) | T cruzi growth-2 108 | T cruzi growth-3 inactive | NIH3T3 tox inactive | NIH3T3 tox 2 105
CN1[C@H](CO)[C@@H]2c3ccccc3N(C(=O)Nc3cc(F)ccc3F)C[C@@H]21	none (no result: IDH1 mut inh)
CCC(=O)N1[C@@H]2c3ccc(/C=C/c4ccccc4)c(=O)n3C[C@@H]2[C@@H](CO)[C@@H]1C(=O)Nc1nccs1	none (no result: IDH1 mut inh)
C[C@H](CO)N1C[C@H](C)[C@H](CN(C)C(=O)Nc2ccccc2)OCCCC[C@H](C)Oc2ccc(NS(=O)(=O)c3cccs3)cc2C1=O	none (no result: IDH1 mut inh)
COC(=O)N(C)C[C@H]1OCc2cnnn2CCCC(=O)N([C@@H](C)CO)C[C@@H]1C	none
CN(C)C(=O)c1ccc(-c2ccc([C@@H]3[C@@H](CO)N(C(=O)C4CCCCC4)[C@H]3C#N)cc2)cc1	none (no result: IDH1 mut inh)
O=C(Nc1ccc(F)cc1)N1CCCCN2[C@@H](CO)[C@H](c3ccc(-c4ccccc4F)cc3)[C@@H]2C1	T cruzi growth-1 105.7 (no result: KDM4C inh, IDH1 mut inh) | T cruzi growth-2 inactive | T cruzi growth-3 inactive | NIH3T3 tox 55.2 | NIH3T3 tox 2 104.1
CC(C)NC(=O)N1CCCCN2[C@H](CO)[C@@H](c3ccc(C#C[C@H](C)O)cc3)[C@H]2C1	none (no result: IDH1 mut inh)
C[C@@H]1CCCCO[C@H](CN(C)C(=O)NC2CCCCC2)[C@H](C)CN([C@@H](C)CO)C(=O)c2cc(NC(=O)Nc3cccc4ccccc34)ccc2O1	T cruzi growth-1 108 | T cruzi growth-2 106 | T cruzi growth-3 inactive | NIH3T3 tox inactive | NIH3T3 tox 2 inactive
COc1ccc(C#Cc2ccc([C@H]3[C@H](CO)N4CCCCN(C(=O)Nc5ccc(F)cc5)C[C@@H]34)cc2)cc1	none (no result: IDH1 mut inh)
C[C@@H]1CCCCO[C@H](CN(C)C(=O)Cc2ccccc2)[C@H](C)CN([C@@H](C)CO)C(=O)c2cc(NC(=O)Nc3ccc(F)cc3)ccc2O1	T cruzi growth-1 100 (no result: KDM4C inh) | T cruzi growth-2 103 | T cruzi growth-3 inactive | NIH3T3 tox inactive | NIH3T3 tox 2 inactive
C[C@H](CO)N1C[C@H](C)[C@H](CN(C)Cc2ccc(C(F)(F)F)cc2)OCCCC[C@H](C)Oc2ccc(N(C)C)cc2C1=O	none (no result: IDH1 mut inh)
